The test system of data set [1] is scFv K7 displayed on the yeast cell-surface. In words: Fluorescence titration of dye into yeast surface-displayed K7. The conditions noted are these: read-out: Kd Yeast-Displayed K7, 10^7 yeast cells, 1:1 binding model.
The nature of data set [2]: Thermal bleaching by singlet oxygen from sodium molybdate and H2O2. The format is physicochemical. To be noted: for loss of absorbance (bleaching): free dye 1 μM. Summed up:
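Singlet oxygen was generated thermally from 50 mM Na2MoO4 plus 9.8 mM H2O2 (final) at pH 9.0, with ionic strength matched to standard wash buffer. Reactions used 1 µM dye, free (in H2O or D2O, followed by absorbance) or with 1 µM K7. Spectra were taken before molybdate addition, then every 10 min for 40 min.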

Data set [3] can be described thus: Photobleaching of DIR/K7 by Xe lamp irradiation and fluoromodule regeneration. Type of data set: physicochemical.
Data set [4] can be described thus: Photobleaching by direct irradiation. Type of data set: physicochemical. The conditions noted are these: compare Figures 3 and 10, per photons absorbed per dye molecule.

“And” between values parts separate entries of the source, which are not always exact repeats. Equal values may be shown once.

As usually defined, the Kd is a measure of binding affinity in units of concentration.

In the case of `CN1/C(=C/C=C/c2cc[n+](CCCS(=O)(=O)[O-])c3ccccc23)C(C)(C)c2ccccc21` [DIR, dimethylindole red], in data set [1], the equilibrium dissociation constant (Kd) came to 13.9 ± 3.2 nM. The “bleaching in the presence of K7” value in data set [2] ([Dye] = [K7] = 1 μM, pH 9, 40 min) was 20%. Also, the “loss of absorbance (bleaching)” value is 74% in data set [2] (no K7, 90% D2O, pH 9, 40 min) and 42% in data set [2] (no K7, H2O, pH 9, after 40 min reaction). Also, in data set [3] (1:1 DIR/K7 at 250 nM, λ > 455 nm, 15 min, H2O), the “loss of DIR fluorescence after irradiation” value was 55 (±7) % and 55%. Also, the “fluorescence restored after addition of another equivalent of DIR” value in data set [3] (after 15 min irradiation, one equivalent (250 nM) fresh DIR added) is listed as 89 % of the original value.
For the molecule `CN1C(=Cc2cc[n+](C)c3ccccc23)Sc2ccccc21` [TO, thiazole orange], in data set [4], the “photobleaching efficiency relative to DIR and α-CN-DIR” value was > 100 fold.

The record behind these values is PMC2744899 (Journal of the American Chemical Society, 2009).
